What was measured:
Rattus norvegicus [1] = test: Antiinflammatory activity in albino rat assessed as inhibition of carrageenan-induced paw edema at 0.28 mmol/kg, po administered 30 mins before carrageenan challenge measured after 1 hr relative to control; format: functional
Summary of the method: (§1)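 Male albino rats, n = 4 per group. Dosed orally as a suspension in 0.5% w/v CMC in water; controls received CMC alone. 0.1 mL of freshly prepared 1% carrageenan in saline was injected subplantar into the right hind paw 30 min after dosing, with saline in the left paw. Right paw thickness was read by Vernier caliper before and at 1–5 h. Result is % decrease in edema vs control, mean ± S.E.M.; one-way ANOVA.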

Rattus norvegicus [2] = test: Antiinflammatory activity in albino rat assessed as inhibition of carrageenan-induced paw edema at 0.28 mmol/kg, po administered 30 mins before carrageenan challenge measured after 2 hrs relative to control; format: functional; summary of the method: as §1
Rattus norvegicus [3] = test: Ulcerogenic effect in albino rat assessed as ulcer index at 0.28 mmol/kg, po; format: toxicity, organism-based; settings: in vivo
Summary of the method: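 Rat gastric ulcers were graded by area: level I <1 mm², level II 1–3 mm², level III >3 mm². Ulcer index = 1×(level I count) + 2×(level II) + 3×(level III). Reported as mean ± S.E.M., n = 4.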

[4] = target: T1, Prostaglandin G/H synthase 2 (Homo sapiens, UniProt P35354); test: Inhibition of human recombinant COX2 assessed as prostaglandin F2alpha level
T1 sequence (P35354 whole entry): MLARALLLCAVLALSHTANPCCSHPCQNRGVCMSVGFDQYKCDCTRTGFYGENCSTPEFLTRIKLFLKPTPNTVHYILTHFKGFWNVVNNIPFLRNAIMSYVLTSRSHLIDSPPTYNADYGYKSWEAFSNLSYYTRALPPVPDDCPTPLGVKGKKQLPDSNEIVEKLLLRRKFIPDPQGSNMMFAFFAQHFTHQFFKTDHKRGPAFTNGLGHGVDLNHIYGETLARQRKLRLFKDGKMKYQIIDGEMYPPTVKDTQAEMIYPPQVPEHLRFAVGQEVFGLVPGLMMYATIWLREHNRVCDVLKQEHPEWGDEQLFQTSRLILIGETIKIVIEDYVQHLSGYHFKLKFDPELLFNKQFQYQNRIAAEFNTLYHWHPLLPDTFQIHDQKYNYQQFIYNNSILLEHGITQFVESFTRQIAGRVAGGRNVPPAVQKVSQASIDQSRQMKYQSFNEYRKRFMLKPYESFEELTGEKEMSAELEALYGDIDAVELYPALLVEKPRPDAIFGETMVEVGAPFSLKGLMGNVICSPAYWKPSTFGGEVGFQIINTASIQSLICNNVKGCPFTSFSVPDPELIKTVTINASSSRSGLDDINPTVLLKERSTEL

Rattus norvegicus [5] = test: Antiinflammatory activity in albino rat assessed as inhibition of carrageenan-induced paw edema at 0.28 mmol/kg, po administered 30 mins before carrageenan challenge measured after 3 hrs relative to control; format: functional; summary of the method: as §1
Rattus norvegicus [6] = test: Antiinflammatory activity in albino rat assessed as inhibition of carrageenan-induced paw edema at 0.28 mmol/kg, po administered 30 mins before carrageenan challenge measured after 4 hrs relative to control; format: functional; summary of the method: as §1
Rattus norvegicus [7] = test: Antiinflammatory activity in albino rat assessed as inhibition of carrageenan-induced paw edema at 0.28 mmol/kg, po administered 30 mins before carrageenan challenge measured after 3 hrs relative to celecoxib; format: functional; settings: read-out: INH
Summary of the method: (§2)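 Calculated from the 3 h % edema inhibition in carrageenan paw edema (male albino rats, oral dosing in 0.5% CMC 30 min before 1% carrageenan subplantar injection). Expressed as % of the inhibition given by the reference drug in the same assay.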

[8] = target: T2, Prostaglandin G/H synthase 1 (Ovis aries, UniProt P05979); test: Inhibition of ovine COX1 assessed as prostaglandin F2alpha level
T2 sequence (P05979 whole entry): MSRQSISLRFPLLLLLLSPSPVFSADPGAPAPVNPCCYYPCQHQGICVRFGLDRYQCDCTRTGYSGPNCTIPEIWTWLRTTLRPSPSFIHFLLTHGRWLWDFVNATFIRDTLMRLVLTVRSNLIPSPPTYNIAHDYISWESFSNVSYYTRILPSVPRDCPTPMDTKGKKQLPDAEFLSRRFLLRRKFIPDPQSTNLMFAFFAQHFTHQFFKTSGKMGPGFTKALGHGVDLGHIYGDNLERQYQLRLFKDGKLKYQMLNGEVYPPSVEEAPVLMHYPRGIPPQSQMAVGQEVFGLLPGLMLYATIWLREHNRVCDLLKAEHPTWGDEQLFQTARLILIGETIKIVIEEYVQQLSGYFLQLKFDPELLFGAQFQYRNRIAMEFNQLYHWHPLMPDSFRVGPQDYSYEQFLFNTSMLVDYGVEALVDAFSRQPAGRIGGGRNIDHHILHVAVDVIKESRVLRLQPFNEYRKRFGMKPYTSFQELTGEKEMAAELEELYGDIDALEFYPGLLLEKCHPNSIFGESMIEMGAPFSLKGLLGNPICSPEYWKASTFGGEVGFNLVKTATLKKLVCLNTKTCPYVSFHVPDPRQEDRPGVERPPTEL

Rattus norvegicus [9] = test: Antiinflammatory activity in albino rat assessed as inhibition of carrageenan-induced paw edema at 0.28 mmol/kg, po administered 30 mins before carrageenan challenge measured after 5 hrs relative to control; format: functional; summary of the method: as §1
Rattus norvegicus [10] = test: Antiinflammatory activity in albino rat assessed as inhibition of carrageenan-induced paw edema at 0.28 mmol/kg, po administered 30 mins before carrageenan challenge measured after 3 hrs relative to indomethacin; format: functional; settings: read-out: INH; summary of the method: as §2

IC50 [4] [µM] | IC50 [8] [µM] | SMILES | inhibition in vivo at 280 µmol/kg (Rattus norvegicus [1]) [%] | inhibition in vivo at 280 µmol/kg (Rattus norvegicus [2]) [%] | UI (Rattus norvegicus [3]) | inhibition in vivo at 280 µmol/kg (Rattus norvegicus [5]) [%] | inhibition in vivo at 280 µmol/kg (Rattus norvegicus [6]) [%] | paw edema inhibition relative to celecoxib at 280 µmol/kg (Rattus norvegicus [7]) [%] | inhibition in vivo at 280 µmol/kg (Rattus norvegicus [9]) [%] | paw edema inhibition relative to indomethacin at 280 µmol/kg (Rattus norvegicus [10]) [%]
> 100 | > 100 | COc1ccc(-n2nc(C(=O)Nc3ccc(OC)c(OC)c3)nc2-c2cc(OC)c(OC)c(OC)c2)cc1 | 57 | 68 | 7 | 78 | 70 | 115 | 61 | 100
– | – | Cc1ccc(-c2cc(C(F)(F)F)nn2-c2ccc(S(N)(=O)=O)cc2)cc1 [CELECOXIB] | 42 | 48 | 0.5 | 68 | 57 | – | 51 | –
– | – | COc1ccc(-n2nc(C(=O)Nc3ccccc3OC)nc2-c2cc(OC)c(OC)c(OC)c2)cc1 | 52 | 57 | 5 | 30 | 24 | 44 | 10 | 38
– | – | COc1ccc(NC(=O)c2nc(-c3cc(OC)c(OC)c(OC)c3)n(-c3ccc(OC)cc3)n2)cc1 | 39 | 45 | 4.5 | 67 | 63 | 99 | 51 | 86
> 100 | > 100 | COc1ccc(-n2nc(C(=O)Nc3ccc(Cl)cc3)nc2-c2cc(OC)c(OC)c(OC)c2)cc1 | 55 | 70 | 5 | 78 | 75 | 115 | 70 | 100
– | – | COc1ccc(-n2nc(C(=O)Nc3ccc(C(=O)O)cc3)nc2-c2cc(OC)c(OC)c(OC)c2)cc1 | 50 | 57 | 12 | 74 | 69 | 109 | 60 | 95
– | – | COc1ccc(-n2nc(C(=O)Nc3ccccc3)nc2-c2cc(OC)c(OC)c(OC)c2)cc1 | 45 | 51 | 4 | 54 | 50 | 79 | 46 | 69
> 100 | > 100 | COc1ccc(-n2nc(C(=O)Nc3ccc(Br)cc3)nc2-c2cc(OC)c(OC)c(OC)c2)cc1 | 40 | 50 | 1.8 | 66 | 59 | 97 | 57 | 85

Source: ChEMBL document CHEMBL3232916, “1-(4-Methoxyphenyl)-5-(3,4,5-trimethoxyphenyl)-1H-1,2,4-triazole-3-carboxamides: synthesis, molecular modeling, evaluation of their anti-inflammatory activity and ulcerogenicity” (Eur J Med Chem, 2014)
